This is a sample that favours compounds with a hit; in the whole collection about 2.8% have one here.
EP2 antag = human EP2 receptor antagonists, primary screen, TR-FRET cAMP, C6 glioma cells; Prostaglandin E2 receptor EP2 subtype (Homo sapiens), P43116; C6 glioma cells expressing human EP2; cells stimulated with saturating PGE2; inhibition, % at 25 µM; 0.52% of 260,000 active; AID 1422, 2008;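 active = percent inhibition above 40 after rounding to a whole number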;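 note: rat C6 glioma host cells with rolipram phosphodiesterase inhibitor present; the protocol text gives 20 µM as final concentration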
Target sequence (P43116 whole entry, looked up): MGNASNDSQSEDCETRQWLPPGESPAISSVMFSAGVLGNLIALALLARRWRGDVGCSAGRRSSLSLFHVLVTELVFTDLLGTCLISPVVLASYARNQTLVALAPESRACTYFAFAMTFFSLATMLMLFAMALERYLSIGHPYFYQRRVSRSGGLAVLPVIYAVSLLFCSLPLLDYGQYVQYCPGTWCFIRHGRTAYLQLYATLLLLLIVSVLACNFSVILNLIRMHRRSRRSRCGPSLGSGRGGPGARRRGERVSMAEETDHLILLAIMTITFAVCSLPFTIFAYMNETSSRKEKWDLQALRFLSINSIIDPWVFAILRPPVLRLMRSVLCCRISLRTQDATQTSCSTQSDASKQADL
NPY-Y2 antag = NPY-Y2 receptor antagonists, primary screen, cell-based; Neuropeptide Y receptor type 2 (Homo sapiens), P49146; NPY-Y2 expressing cells, antagonist mode; inhibition, % at 2.7 µM; 0.99% of 140,000 active; in the data active = inhibition above about 17%;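 note: 0% = vehicle with agonist challenge and 100% = reference antagonist with challenge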
NPY2 pot ag = NPY-Y2 potentiators or agonists, primary screen, cell-based. activation, % at 3.6 µM. 0.45% of 220,000 active. AID 1359, 2008. cells expressing NPY-Y2, potentiator/agonist read-out. Neuropeptide Y receptor type 2 (Homo sapiens), P49146; in the data active = activation above about 27%;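 note: cells stimulated with NPY near EC25 plus isoproterenol at EC100; 0% = vehicle plus submaximal agonist and 100% = vehicle plus saturating agonist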
NPY-Y1 PAM-ag = NPY-Y1 receptor potentiators or agonists, primary screen, cell-based | Neuropeptide Y receptor type 1 (Homo sapiens), P25929 | NPY-Y1 expressing cells, potentiator/agonist activation | activation, % at 3.6 µM | 0.37% of 220,000 active | AID 1304, 2008; in the data active = activation above about 33%, passing the limit was not always enough;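 note: cells stimulated with NPY at EC10 then isoproterenol at EC100; 0% = low agonist plus stimulus and 100% = saturating agonist plus stimulus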
Target sequence (P25929 whole entry, looked up): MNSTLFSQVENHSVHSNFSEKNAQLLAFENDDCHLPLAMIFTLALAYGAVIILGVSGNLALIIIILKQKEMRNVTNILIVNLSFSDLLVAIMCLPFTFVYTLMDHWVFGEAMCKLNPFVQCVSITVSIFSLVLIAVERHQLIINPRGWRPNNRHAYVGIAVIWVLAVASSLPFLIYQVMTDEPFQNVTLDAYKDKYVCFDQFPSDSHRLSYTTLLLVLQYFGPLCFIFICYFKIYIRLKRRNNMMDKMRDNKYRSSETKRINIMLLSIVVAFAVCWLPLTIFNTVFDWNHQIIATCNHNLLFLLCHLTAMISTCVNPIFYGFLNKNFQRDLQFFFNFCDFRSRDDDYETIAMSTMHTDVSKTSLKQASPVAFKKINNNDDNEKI
EP2 mod = EP2 receptor modulators, cAMP readout, primary screen, cell-based, HTRF cAMP, PGE2 stimulation. EP2-expressing cells, cAMP HTRF FRET, PGE2 co-stimulation. induction, % at 25 µM. 0.83% of 260,000 active;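 active = compounds whose cAMP rise, as percent of the full-agonist control response, exceeds 60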;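 note: rat C6 glioma line stably carrying human EP2 under a CMV promoter; the protocol text gives 20 µM as final concentration; 100% = response of wells given 1 µM PGE2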
NPY Y1 blocker = NPY-Y1 receptor antagonists, primary screen, cell-based. Neuropeptide Y receptor type 1 (Homo sapiens), P25929. HEK293-CNG Y1 cells, membrane potential fluorescence; NPY at EC95, then isoproterenol. inhibition, % at 3.6 µM. 1% of 200,000 active. AID 1040, 2008;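 active = inhibition above the campaign mean inhibition of all tested compounds plus 3 SD, cut at about 20% in these data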;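 note: 0% = DMSO wells given NPY plus isoproterenol and 100% = isoproterenol alone without NPY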
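Assay system: HEK293 Y1/CNG channel cell line; Doses: single compound dose of 3.6 µM, 0.4% DMSO; Timing: dye 3 h, compound 60 min room temperature, stimulation 45 min; Technique: Membrane-potential fluorescent dye readout; Measure: % inhibition of NPY effect.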
NPY-Y2 confirm = NPY-Y2 potentiators or agonists, confirmation, cell-based | shares compounds with NPY2 pot ag | cell-based NPY-Y2 potentiator/agonist assay | activation, % at 3.6 µM | 20% of 450 active; in the data active = activation above about 33%
NPY-Y1 counter = NPY-Y1 potentiators or agonists, counter-screen for NPY-Y2 potentiator project, cell-based, fluorescence. activation, % at 3.6 µM. shares compounds with NPY2 pot ag. AID 1651, 2009. Y1 HEK293-CNG cells, membrane potential fluorescence. 20% of 450 active; in the data active = activation above about 45%;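 note: cells stimulated with submaximal NPY then isoproterenol with phosphodiesterase inhibitor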
NPY-Y1 ag 2 = NPY-Y1 direct agonists, selectivity assay for NPY-Y2 potentiator project, cell-based, fluorescence; shares compounds with NPY2 pot ag; 37% of 450 active; activation, % at 3.6 µM; HEK293 Y1-CNGC, membrane potential fluorescence, agonism;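 active = activation above the mean of DMSO-only control wells plus 3 SD, cut at about 18% in these data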;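 note: cells stimulated with 1 µM isoproterenol plus the PDE inhibitor Ro 20-1724; 0% = isoproterenol with DMSO and no NPY and 100% = 40 nM NPY; Y1 agonists lower the membrane potential dye signal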
CNGC inhibitor = CNGC cAMP sensor activity inhibitors, counter-screen for NPY-Y2 potentiator project, cell-based, HEK293-CNG parental, membrane potential fluorescence; shares compounds with NPY2 pot ag; 32% of 450 active; inhibition, % at 3.6 µM; AID 1703, 2009; isoproterenol cAMP;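 active = inhibition above the control-well mean plus 3 SD of those wells, cut at about 22% in these data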;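 note: 0% = DMSO with isoproterenol and 100% = DMSO without isoproterenol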
Y2 agonist ctr = NPY-Y2 direct agonists, counter-screen for NPY-Y2 potentiator project, cell-based, fluorescence | HEK293 Y2/CNGC cells, membrane potential fluorescence, agonist mode | activation, % at 3.6 µM | 56% of 450 active | AID 1710, 2009 | shares compounds with NPY2 pot ag;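 active = activation above the mean of solvent-only control wells plus 3 SD, cut at about 10% in these data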;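 note: cells stimulated by isoproterenol with no NPY added so direct agonism is tested; 0% = DMSO with isoproterenol alone and 100% = NPY at EC100 plus isoproterenol; agonism lowers probe fluorescence through less cAMP and CNG channel opening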
Starred values were filed as active, the others as inactive; / = no result given.

SMILES	EP2 antag	NPY-Y2 antag	NPY2 pot ag	NPY-Y1 PAM-ag	EP2 mod	NPY Y1 blocker	NPY-Y2 confirm	NPY-Y1 counter	NPY-Y1 ag 2	CNGC inhibitor	Y2 agonist ctr
Cc1ccccc1Nc1c(-c2ccc(N3CCOCC3)cc2)nc2cnccn12	10	/	39*	45	-48	/	68*	76*	52*	48*	68*
N#C/C(=C\c1cccnc1)c1ccc(Br)cc1	12	/	-29	-11	-2	/	/	/	/	/	/
Cc1cc2c(o1)c1cnn(Cc3ccncc3)c(=O)c1n2C	6	/	/	/	-57	/	/	/	/	/	/
Oc1ccc(-c2n[nH]c(C(F)(F)F)c2-c2ccccc2)c(O)c1	7	/	53*	14	-12	-3	17	-4	-13	4	15*
O=C(Cn1c2ccccc2n2c(SCC(=O)N3CCOCC3)nnc12)NC1CCCCC1	13	/	/	/	-13	/	/	/	/	/	/
CC[C@H](Cn1nc(-c2cccs2)ccc1=O)NC(=O)c1ccc2c(c1)OCCO2	/	/	/	/	-18	/	/	/	/	/	/
O=c1[nH]cc(COCC(F)CCl)c(=O)[nH]1 (centres undefined)	7	/	93*	-6	20	/	-3	2	3	10	7
Cc1ccc(C(=O)Nc2nc3ccccc3n2CCN2CCCC2)cc1	7	4	44*	14	3	9	50*	50*	19*	39*	47*
O=C(Nc1ccc(Cl)cc1)N1CCCN(c2ccc(C(F)(F)F)cc2[N+](=O)[O-])CC1	10	/	48*	41	-21	/	47*	76*	78*	60*	58*
CN(C)C=Nc1ncc2c3ccccc3n(CCN(C)C)c2c1C#N	15	2	101*	-37	-8	-3	-7	-11	-23	-12	-15
CC(=O)Nc1ccc(C)c(NC(=O)CSc2nc(N)cc(N)n2)c1	12	/	/	/	-5	/	/	/	/	/	/
N#Cc1ccsc1NC(=O)c1ccc(Cl)c([N+](=O)[O-])c1	10	/	51*	-8	-19	/	-8	-44	-33	-15	10
Cn1c(=O)c2c(nc(N3CCCCC3)n2CCSc2nc3ccccc3s2)n(C)c1=O	0	4	6	7	22	3	/	/	/	/	/
Cc1n[nH]c(=S)n1/N=C/c1ccc(OCc2ccc(Cl)cc2Cl)cc1	13	12	8	19	-14	1	/	/	/	/	/
COc1ccc(-c2cc(C(F)(F)F)nc(SCC(=O)NC(C)C)n2)cc1	11	/	/	/	-163	/	/	/	/	/	/
COc1ccc(/C=N/NC(=O)c2nc(-c3ccccc3)cc(-c3ccccc3)n2)cc1O	10	11	-29	-19	-18	9	/	/	/	/	/
C#CCOc1ccccc1CN(Cc1ccccn1)C1CC(C)(C)NC(C)(C)C1	7	/	/	/	-48	/	/	/	/	/	/
O=C1Nc2ccccc2N=C(c2ccccc2)c2ccccc21	12	/	41*	27	-6	/	6	19	9	14	-2
COc1ccc(NC(=O)c2c(OC)cccc2OC)c(OC)c1	11	-1	28*	1	3	0	9	10	14	13	17*
Cn1cnc2c(N/N=C/c3cccs3)ncnc21	4	/	64*	0	-1	/	-9	-3	-5	-10	-2
CCn1cc(S(=O)(=O)N(C)Cc2ccc3ncccc3c2)c(C)n1	4	/	/	/	-75	/	/	/	/	/	/
COC(=O)CCSc1cc(NCCOC(C)=O)c([N+](=O)[O-])c2nonc12	6	0	43*	-7	-50	-7	-2	-3	-6	4	-3
Cc1cccc(C)c1NS(=O)(=O)c1ccc(NC(=O)c2ccc(Cl)c([N+](=O)[O-])c2)cc1	5	-1	38*	29	-85	-11	35*	41	37*	29*	43*
NC(=O)C1CCN(CC(=O)Nc2cccc(C(=O)Nc3cccc(C(F)(F)F)c3)c2)CC1	8	-1	41*	33	1	0	0	-2	-8	-2	-10
CC1(C)CC2(C)CC1CC2NC(=O)CC[N+]1(C)CCOCC1 (centres undefined)	14	/	/	/	0	/	/	/	/	/	/
SMILES	EP2 antag	NPY-Y2 antag	NPY2 pot ag	NPY-Y1 PAM-ag	EP2 mod	NPY Y1 blocker	NPY-Y2 confirm	NPY-Y1 counter	NPY-Y1 ag 2	CNGC inhibitor	Y2 agonist ctr
O=C1/C(=C\c2ccc(O)c(O)c2)C(c2ccccc2)=NN1c1ccccc1	7	/	26*	21	-79	-5	10	8	-1	8	7
CCCOc1c(CN2CCC(O)(c3ccc(C)cc3)CC2)cccc1OC	8	/	/	/	-17	/	/	/	/	/	/
CCCN1C(=O)/C(=C/c2ccc(N3CCOCC3)cc2)NC1=S	10	/	18	13	-42	-5	/	/	/	/	/
CN(C)CCN(C(=O)/C=C/c1cccs1)c1nc2c(F)cc(F)cc2s1	12	2	46*	29	25	3	94*	117*	104*	91*	105*
CC(NC(=O)c1ccc(Cl)nc1)c1nc(-c2cccnc2)n[nH]1 (centres undefined)	7	/	/	/	-17	/	/	/	/	/	/
COc1ccccc1N(C(=O)CCl)c1cn(C(C)=O)c2ccccc12	8	/	15	14	22	/	/	/	/	/	/
CN(C)c1cccc(C(=O)OCC(=O)Nc2ccccc2-c2ccccc2)c1	8	4	3	-15	28	2	/	/	/	/	/
Cc1ccc(NC(=O)CSc2nc(-c3ccco3)c(C#N)c(=O)[nH]2)cc1	8	/	/	/	10	/	/	/	/	/	/
COc1cc(C2C(C#N)=C(N)Oc3n[nH]c(C)c32)ccc1OCc1ccc(F)cc1 (centres undefined)	27	/	/	/	-85	/	/	/	/	/	/
Cc1ccc(C(=O)Nc2ncc(Cc3cccc(C(F)(F)F)c3)s2)o1	12	/	/	/	8	/	/	/	/	/	/
CCOC(=O)c1cc(C(=O)OCC)c2cc(Br)ccc2n1	13	12	-46	-46	45	12	/	/	/	/	/
